Screening results as filed in PubChem.
SKKanGAS inh: inhibitors of SKKanGAS S. pyogenes growth in kanamycin (SK-promoter or general growth effect); BacTiter-Glo, 6 h; inhibition, % at 7.5 µM; 300,000 tested, 1.3% active; AID 1662;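 active = mean replicate score, as percent of positive control median, at least 50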;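 note: strain carries kanamycin resistance gene driven by streptokinase promoter and grows in 40 µg/ml kanamycin; loss of luminescence reflects streptokinase promoter inhibition or plain growth inhibition; 0% = median of DMSO wells and 100% = positive control at its reference dose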
L major viab: inhibitors of Leishmania major promastigote growth; Leishmania major promastigotes, resazurin fluorescence viability; inhibition, % at 10 µM; 200,000 tested, 9% active; AID 1063; in the data active = inhibition above about 50%;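 note: promastigotes grown with compound for 44 hours at 28 °C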
Mdm2 MdmX PPI: inhibitors of human Mdm2/MdmX interaction | SaOS-2 split-luciferase Mdm2/MdmX complementation, luminescence | 330,000 tested, 3% active | inhibition, % at 8 µM;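 active = inhibition of at least 50% at 8 µM in the primary screen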
Target sequence (O15151 whole entry, looked up): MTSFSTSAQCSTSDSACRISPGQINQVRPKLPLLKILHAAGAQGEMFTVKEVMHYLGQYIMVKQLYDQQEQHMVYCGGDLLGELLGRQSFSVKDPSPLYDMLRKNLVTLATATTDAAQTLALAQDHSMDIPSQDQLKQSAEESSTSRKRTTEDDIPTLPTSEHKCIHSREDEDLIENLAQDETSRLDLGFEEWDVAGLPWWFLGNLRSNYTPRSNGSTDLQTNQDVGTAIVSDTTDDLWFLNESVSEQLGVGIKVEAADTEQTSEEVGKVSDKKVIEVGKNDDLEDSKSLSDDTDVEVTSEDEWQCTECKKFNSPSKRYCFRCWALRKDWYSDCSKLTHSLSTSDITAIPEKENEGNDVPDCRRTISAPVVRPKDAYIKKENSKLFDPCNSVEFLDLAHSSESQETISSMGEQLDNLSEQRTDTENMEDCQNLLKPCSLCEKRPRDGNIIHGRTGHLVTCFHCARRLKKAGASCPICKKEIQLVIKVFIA
Target sequence (Q00987 whole entry, looked up): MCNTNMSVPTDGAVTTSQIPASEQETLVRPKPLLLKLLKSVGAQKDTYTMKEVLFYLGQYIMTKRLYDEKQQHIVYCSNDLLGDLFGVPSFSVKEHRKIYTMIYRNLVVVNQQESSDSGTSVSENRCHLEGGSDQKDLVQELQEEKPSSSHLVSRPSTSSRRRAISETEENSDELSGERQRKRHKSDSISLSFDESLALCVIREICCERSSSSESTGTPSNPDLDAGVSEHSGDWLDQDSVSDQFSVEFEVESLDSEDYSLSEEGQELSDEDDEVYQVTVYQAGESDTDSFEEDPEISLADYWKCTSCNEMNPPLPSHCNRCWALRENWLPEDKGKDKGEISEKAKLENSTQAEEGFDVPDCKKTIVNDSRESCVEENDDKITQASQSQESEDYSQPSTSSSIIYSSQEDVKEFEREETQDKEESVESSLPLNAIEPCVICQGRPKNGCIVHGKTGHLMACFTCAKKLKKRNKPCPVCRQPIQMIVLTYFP
CSC inhib: cancer stem cell inhibition; cancer stem cell-like cells viability, luminescence; inhibition, % at 7.5 µM; 300,000 tested, 1.1% active; AID 2717; in the data active = inhibition above about 75%; tested in HMLE shEcad cells
T cruzi inh: T. cruzi replication inhibition. T. cruzi beta-gal in NIH3T3, luminescence, 90 h. 300,000 tested, 1.4% active. AID 1885. inhibition, % (test concentration not listed);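 active = mean inhibition across valid replicates above about 55%, limit read from the data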;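 note: signal also drops with host cell toxicity which is not excluded here; 0% = plate median of DMSO wells and 100% = zero luminescence signal; higher percent means less beta-gal luminescence so fewer parasites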
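System: Mouse NIH/3T3 fibroblasts infected with β-gal-expressing T. cruzi Tulahuen C4 | Quantity: NIH/3T3 cells, 5,000 per well | Reagent: 5000 reporter trypomastigotes per well | Dosing: Compound pinned at 50 nL/well, DMSO | Schedule: 3 h host attachment, then at least 90 h co-culture | Detection: GalScreen luminescence, 60 min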
Beta apoptosis: beta cell apoptosis inhibition | INS-1E cytokine-induced death, ATP luminescence, 48 h; percent of positive-control rescue, neutral wells zero | protection from apoptosis, % (concentration not given with the values) | 300,000 tested, 0.8% active | AID 435005;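 active = Every replicate reaches about 75%, or at least half do and their mean reaches it too, limit read from the data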;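 note: 0% = cytokine-treated negative control wells and 100% = positive control rescue; higher means more ATP so stronger rescue from cytokine killing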
The depositor's hits bear a star; u = inconclusive; x = no result given. Sampled rows, rich in hits. Any-hit rate of the full collection: about 9.4%.

SMILES	SKKanGAS inh	L major viab	Mdm2 MdmX PPI	CSC inhib	T cruzi inh	Beta apoptosis
O=C(N/N=C/c1ccccn1)c1[nH]c2ccc([N+](=O)[O-])cc2c1-c1ccccc1	u	98*	21	51	16	13
O=C(CSCc1ccccc1Cl)N1CCN(c2ccccn2)CC1	-1	60*	-42	-4	24	1
CCOC(=O)c1sc(NC(=O)CSC(=S)N2CCN(C)CC2)nc1C	17	x	37	2	2	-7
CCS(=O)(=O)N1CCN(C2CCC(C)CC2)CC1 (stereo not given)	-7	90*	-13	2	-8	-4
CC(C)CCN1CCN(CC#Cc2ccccc2)CC1CCO (stereo not given)	6	80*	-15	14	-14	0
COc1ccc(C(CC(=O)NCc2ccccc2)Sc2n[nH]c(-c3ccc(Cl)cc3)n2)cc1 (stereo not given)	5	52*	25	1	5	2
CCn1c2ccccc2c2cc(N=C3SC(CC(=O)Nc4ccccc4OC)C(=O)N3CCOC)ccc21 (stereo not given)	9	18	38	15	31	9
COc1ccc(C2CC(=O)C3=C(C2)Nc2ccccc2NC3c2coc3ccccc3c2=O)cc1OC (stereo not given)	x	93*	x	6	x	3
COc1ccc(C(=O)Nc2ccc3c(c2)nc(CCNC(=O)c2ccco2)n3C)cc1	2	x	-3	-8	-2	x
Cc1cccc(CSc2nc3c(c(-c4cccs4)c2C#N)CN(C)CC3)c1	-4	31	22	-2	58*	x
COc1ccc(C(O)C(CN2CCOCC2)c2ccccc2)cc1 (stereo not given)	3	89*	-14	0	-12	4
CS(=O)(=O)N1CCN(C2Cc3ccccc3C2)CC1	-13	36	13	7	13	-3
COc1ccc(NC(=O)c2ccc([N+](=O)[O-])o2)cc1	2	x	21	48	24	x
CCOc1ccc(NC(=S)N2CCCC2)cc1	x	x	-2	3	x	0
O=c1oc2ccccc2c(O)c1Cc1cc(Cl)c2cccnc2c1O	84*	x	28	u	-11	6
Cc1ccc2c(c1)S/C(=C/c1ccc[n+](C)c1)N2CCO	-1	70*	-3	1	57*	95*
Cc1cccc(NC(=O)Cn2c(=O)oc3cc(S(=O)(=O)N4CCCC4)ccc32)n1	0	x	-2	12	-1	1
O=c1[nH]c(/C(Cl)=C/c2cccc(C(F)(F)F)c2)nc2cc(Cl)ccc12	0	-1	4	-5	-7	10
Cc1cccc(NNC(=O)C(=O)NNc2cccc(C)c2)c1	-6	x	12	93*	16	1
Cc1cccc(C)c1NC(=O)CN1CCN(C(=O)c2ccc(OCc3cn4ccccc4n3)cc2)CC1	x	x	-12	x	x	-7
O=C(OCC(=O)N1CCc2ccccc21)c1c2c(nc3ccccc13)CCCCC2	14	91*	0	55	43	12
CC(C)CC(c1nnnn1C(C)C)N1CCN(C(=O)c2ccco2)CC1 (stereo not given)	-9	x	-22	-16	-3	x
CCCNCC1C(Oc2ccc(Cl)cc2Cl)C(=O)N1c1cccc(C)c1C (stereo not given)	6	72*	-4	81*	62*	44
CCOC(=O)C1=C(C)N=c2s/c(=C\c3ccc(OC(C)=O)c(OCC)c3)c(=O)n2C1/C=C/c1ccccc1 (stereo not given)	12	49	27	-2	-31	-2
COCCN=C1Sc2nc3ccc(C)cc3cc2CN1Cc1ccco1	5	60*	-4	3	-8	-5
SMILES	SKKanGAS inh	L major viab	Mdm2 MdmX PPI	CSC inhib	T cruzi inh	Beta apoptosis
COC(=O)N/N=C/C1=CCC2CC1C2(C)C (stereo not given)	-6	58*	19	-1	-9	-6
CCOc1ccccc1/C=C/C(=O)c1ccc(Cl)cc1	0	78*	11	18	18	0
O=C(/C=C/c1ccccc1)Nn1cnc2ccccc2c1=O	-3	-7	-39	3	4	-3
CC(=O)Nc1cc2c(cc1NC(=O)Cn1nc(-c3ccccc3)ccc1=O)OCCO2	-5	x	-20	x	-23	0
Cc1cccc(NC(=S)N(CCCN2CCOCC2)C(C)c2cc3ccccc3o2)c1 (stereo not given)	-1	81*	8	-1	9	-8
C/C=C(\C)C(=O)Nc1cccc(C2=NOC3(C2)C[C@H](C(N)=O)N(C(=O)CC#N)C3)c1 (stereo not given in full)	1	x	-12	3	-6	-8
Cc1cc(O)ccc1NC(=O)CCN1C(=O)c2ccc([N+](=O)[O-])cc2C1=O	2	70*	6	-25	-16	-7
Cc1ccc(C)c(OC(=O)c2cccnc2)c1	-1	x	-5	-9	0	4
CCOC(=O)Cc1cc(=O)n(-c2nc3ccccc3s2)[nH]1	10	-7	11	31	0	-4
O=C(COc1ncnc2ccccc12)Nc1cc([N+](=O)[O-])ccc1Cl	-9	-4	-3	16	19	-3
O=c1c2ccccc2nc(SCc2nnc(-c3ccccc3Br)o2)n1-c1ccccc1	16	23	30	-9	33	-1
O=C(Nc1cc(Sc2nc3ccccc3s2)cc([N+](=O)[O-])c1)c1ccccc1F	8	28	32	61	65*	6
CCN(CC)c1ccc2cc(C(C)=O)c(=O)oc2c1	6	11	-36	-2	-5	2
CC(C)c1nnc(NC(=O)C2CCCN2C(=O)Nc2ccccc2[N+](=O)[O-])s1 (stereo not given)	-24	-9	-4	-6	2	5
COc1ccccc1C1CCN(C(=O)c2cccc([N+](=O)[O-])c2)CC1	0	x	11	2	18	-2
CCC(=O)NC(Nc1sc2c(c1C(=O)OC)CCC2)C(Cl)(Cl)Cl (stereo not given)	0	73*	-2	13	25	-6
COCCN(C(=O)COC(=O)/C=C/c1cccc(OC)c1)c1c(N)n(CC(C)C)c(=O)[nH]c1=O	x	x	-8	x	x	x
CC(C)CC(c1nnnn1Cc1ccccc1)N1CCN(C(=O)c2ccco2)CC1 (stereo not given)	-13	65*	6	-8	-3	x
Cc1[nH]n(-c2ccc([N+](=O)[O-])cc2)c(=O)c1C=NCCc1c(C)[nH]c2ccccc12	18	21	-9	23	15	17
c1coc(CN(Cc2cccs2)Cc2nnnn2C2CCCCC2)c1	6	16	2	6	17	2
O=C(/C=C/c1cccc(F)c1)NC1CCN(Cc2ccccc2)CC1	-1	x	25	-11	55*	3
O=C(CCC(=O)c1ccccc1)Nc1ccc(C(=O)O)cc1	0	x	7	15	-5	-10
CCOC(=O)c1ccc(NC(=S)N(CCCN2CCCC2)Cc2ccco2)cc1	-1	80*	0	-6	-9	-4
COc1ccc2[nH]c3c(c2c1)CCN1C(=O)C(CC(=O)NCCCn2ccnc2)C[C@H](C(=O)N2CCOCC2)[C@@]31C (stereo not given in full)	x	x	11	x	x	x
CCOC(=O)CN(C(=O)CSc1nnc(Cc2ccccc2)n1-c1ccc(C)cc1)c1ccccc1	2	99*	13	8	30	8
CCCCCCSc1cccc(-c2nc3cc(C)ccn3c2NCc2ccccc2)c1	37	x	18	63	20	10
